# Measurements of several laboratories.
# Lines come from different studies, so protocols differ.
# Target: Testis-specific serine/threonine-protein kinase 1 (TSSK1B, Homo sapiens, UniProt Q9BXA7)
# One construct used (Q9BXA7 1-367): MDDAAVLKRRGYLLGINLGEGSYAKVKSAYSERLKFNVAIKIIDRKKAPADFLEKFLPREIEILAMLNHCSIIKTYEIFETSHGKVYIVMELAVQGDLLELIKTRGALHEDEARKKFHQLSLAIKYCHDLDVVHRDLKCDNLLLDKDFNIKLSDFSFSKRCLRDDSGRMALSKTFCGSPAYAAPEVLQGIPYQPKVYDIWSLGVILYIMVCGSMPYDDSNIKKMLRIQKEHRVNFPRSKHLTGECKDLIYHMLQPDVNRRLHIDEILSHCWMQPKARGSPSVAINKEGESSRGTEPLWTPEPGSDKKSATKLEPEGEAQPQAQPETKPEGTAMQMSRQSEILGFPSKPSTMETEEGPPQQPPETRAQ
Compound,effect on,method,concentration,remaining binding [%]
CSc1cccnc1N1CCN(Cc2nc3ccccc3[nH]2)CC1,cell-free assay,competition with immobilised ligand,1 µM,100
N#Cc1ccccc1CSc1nnc2c(n1)[nH]c1ccccc12,binding,competition with immobilised ligand,10 µM,100
NS(=O)(=O)c1cc(NC(=O)Cc2ccccc2)ccc1Oc1cccc(Cl)c1,cell-free assay,competition with immobilised ligand,1 µM,100
N[C@@H]1CCN(c2nccc(-c3cnn4ncccc34)n2)C1,binding,,1 µM,97
C[C@@H]1CN(c2ccc3ncc(-c4ccc5[nH]nc(C6CC6)c5c4)n3n2)C[C@H](C)O1,binding,competition with immobilised ligand,50 nM,78
CN(C)c1ncc(F)c(-c2cnn3ncccc23)n1,binding,,1 µM,100
O=C(O)[C@@H]1[C@@H](Cn2nnc3ccccc3c2=O)CC[C@H]1C(=O)c1ccc(OCCC2CCOCC2)cc1,cell-free assay,competition with immobilised ligand,1 µM,100
CN(C)c1nccc(-c2cnn3ncccc23)n1,binding,,1 µM,100
O=C(c1ccc(Nc2ncc(Cl)c(-c3ccc(Cl)s3)n2)cc1)N1CCC(N2CCCC2)CC1,binding,competition with immobilised ligand,1 µM,49
COc1cc(-c2cn(C3CCc4ccccc4N(CC(F)(F)F)C3=O)nn2)ccc1-n1ccc(C)n1 (centres unmarked),cell-free assay,competition with immobilised ligand,1 µM,83
F[C@@H]1CCN(c2nccc(-c3cnn4ncccc34)n2)C1,binding,,1 µM,100
COc1cnc(Nc2cccc(S(N)(=O)=O)c2)nc1N1CCN(c2ccccc2)CC1,binding,competition with immobilised ligand,1 µM,100
COc1ncc2cc3ccccc3nc2c1C#N,cell-free assay,competition with immobilised ligand,5 µM,97
CC(C)(C)c1ccc(-c2nc(CBr)nn2-c2cccc(O)c2)cc1,cell-free assay,competition with immobilised ligand,10 µM,81
O=C(NCCCN1CCOCC1)c1ccc(Nc2ncc(Cl)c(-c3ccc(Cl)s3)n2)cc1,binding,competition with immobilised ligand,1 µM,62
O=C(NS(=O)(=O)c1ccc(NCC2CCOCC2)c([N+](=O)[O-])c1)c1ccc(N2CCN(Cc3ccc(C(F)(F)F)cc3-c3ccc(Cl)cc3)CC2)cc1Oc1cnc2[nH]ccc2c1,cell-free assay,competition with immobilised ligand,1 µM,100
C[C@@H]1CCN(c2nccc(-c3cnn4ncccc34)n2)C1,binding,,1 µM,100
CNC(=O)[C@@H]1CC[C@@H](n2c(-c3ccc4cnccc4c3)nc3ccc(C(=O)NCc4cccc(C(N)=O)c4)cc32)C1,binding,competition with immobilised ligand,1 µM,93
FC(F)(F)Oc1cccc(-c2cnc3ccc(-c4ccncc4)nn23)c1,binding,competition with immobilised ligand,5 µM,83
O=C(Nc1c[nH]nc1C(=O)NC1CCNCC1)c1cc(F)cc(F)c1,binding,competition with immobilised ligand,1 µM,100
O=C(c1ccc(Nc2nccc(-c3cc4ccccc4s3)n2)cc1)N1CCC(N2CCCC2)CC1,binding,competition with immobilised ligand,1 µM,100
CCN1CCN(Cc2ccc(C(=O)Nc3ccc(C)c(Oc4ccc5c(c4)CC(=O)N5)c3)cc2C(F)(F)F)CC1,binding,competition with immobilised ligand,1 µM,93
CN(CCCC(F)(F)F)c1nccc(-c2cnn3ncccc23)n1,binding,,1 µM,92
CCC(=N\O)/C(C)=C/c1ccc(F)cc1,cell-free assay,competition with immobilised ligand,1 µM,82
CC1CCCN1c1nccc(-c2cnn3ncccc23)n1 (centres unmarked),binding,,1 µM,100
COc1ccc2c(c1)O[C@@H](c1ccc(OC)c(OC)c1)C[C@H]2NC(=O)C1(c2ccc3c(c2)OC(F)(F)O3)CC1,cell-free assay,competition with immobilised ligand,1 µM,100
